Results taken from ChEMBL document CHEMBL2176911 (J Med Chem, 2012).
Activity calls are given as the source filed them. The rule behind the calls is not given here.

Legend:
[1] = target: Dual specificity tyrosine-phosphorylation-regulated kinase 1A (Homo sapiens) (UniProt Q13627); experiment: Inhibition of human recombinant GST-tagged DYRK1A expressed in Escherichia coli using GRSRSRSRSRSR as substrate and [gamma33P]ATP at 15 uM after 30 mins by scintillation counting
[2] = target: Dual specificity protein kinase CLK3 (Mus musculus) (UniProt O35492); experiment: Inhibition of mouse recombinant GST-tagged CLK3 expressed in Escherichia coli using GRSRSRSRSRSR as substrate and [gamma33P]ATP at 10 uM after 30 mins by scintillation counting
Chain of Dual specificity protein kinase CLK3 (Mus musculus) (O35492 whole entry): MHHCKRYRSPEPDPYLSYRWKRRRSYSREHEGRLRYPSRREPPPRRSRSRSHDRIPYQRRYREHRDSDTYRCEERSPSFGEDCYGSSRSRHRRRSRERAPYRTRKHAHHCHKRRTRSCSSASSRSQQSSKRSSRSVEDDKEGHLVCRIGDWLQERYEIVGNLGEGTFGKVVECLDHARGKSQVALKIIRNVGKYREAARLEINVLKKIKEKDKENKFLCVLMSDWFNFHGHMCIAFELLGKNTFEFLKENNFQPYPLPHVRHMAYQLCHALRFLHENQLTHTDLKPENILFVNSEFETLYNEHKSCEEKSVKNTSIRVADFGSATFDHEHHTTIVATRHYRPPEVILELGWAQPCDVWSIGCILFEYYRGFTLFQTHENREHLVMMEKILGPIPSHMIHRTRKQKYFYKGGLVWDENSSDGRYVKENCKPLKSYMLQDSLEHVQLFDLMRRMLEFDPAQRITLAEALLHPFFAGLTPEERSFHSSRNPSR
Outline: (§1)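 Radiometric kinase assay with the RS peptide as substrate and 15 μM [γ-33P]ATP.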

[3] = target: T1, Dual specificity tyrosine-phosphorylation-regulated kinase 2 (Homo sapiens) (UniProt Q92630); experiment: Inhibition of human recombinant GST-tagged DYRK2 expressed in Escherichia coli using GRSRSRSRSRSR as substrate and [gamma33P]ATP at 10 uM after 30 mins by scintillation counting
T1 sequence (whole entry): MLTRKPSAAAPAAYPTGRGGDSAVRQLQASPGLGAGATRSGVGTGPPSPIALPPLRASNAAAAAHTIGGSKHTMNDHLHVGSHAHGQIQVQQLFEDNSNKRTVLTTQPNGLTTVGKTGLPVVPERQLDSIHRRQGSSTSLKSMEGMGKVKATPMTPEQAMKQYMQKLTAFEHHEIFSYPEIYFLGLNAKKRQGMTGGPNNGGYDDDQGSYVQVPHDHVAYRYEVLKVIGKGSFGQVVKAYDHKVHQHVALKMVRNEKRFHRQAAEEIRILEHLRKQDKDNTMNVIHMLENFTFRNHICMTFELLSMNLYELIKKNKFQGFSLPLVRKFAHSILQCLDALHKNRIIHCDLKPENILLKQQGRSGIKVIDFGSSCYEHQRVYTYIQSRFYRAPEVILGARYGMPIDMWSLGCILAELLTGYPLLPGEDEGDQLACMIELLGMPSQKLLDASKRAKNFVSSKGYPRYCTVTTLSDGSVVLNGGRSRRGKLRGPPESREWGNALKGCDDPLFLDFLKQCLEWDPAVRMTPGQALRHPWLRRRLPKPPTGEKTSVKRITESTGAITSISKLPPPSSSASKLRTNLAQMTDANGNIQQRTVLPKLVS

[4] = target: Dual specificity protein kinase CLK1 (Mus musculus) (UniProt P22518); experiment: Inhibition of mouse recombinant GST-tagged CLK1 expressed in Escherichia coli using GRSRSRSRSRSR as substrate and [gamma33P]ATP at 10 uM after 30 mins by scintillation counting
Outline: as §1

[5] = system: HT-22; experiment: Neuroprotective activity against glutamate-induced toxicity in mouse HT22 cells after 24 hrs by MTS assay; type: functional, cell-based
[6] = target: Cyclin-dependent kinase 7/ cyclin H (Homo sapiens, UniProt P50613); experiment: Inhibition of human recombinant CDK7/cyclin H expressed in insect cell using YSPTSPSYSPTSPSYSPTSPSKKKK as substrate and [gamma33P]ATP after 30 mins by scintillation counting
Chain of Cyclin-dependent kinase 7/ cyclin H (P51946 whole entry): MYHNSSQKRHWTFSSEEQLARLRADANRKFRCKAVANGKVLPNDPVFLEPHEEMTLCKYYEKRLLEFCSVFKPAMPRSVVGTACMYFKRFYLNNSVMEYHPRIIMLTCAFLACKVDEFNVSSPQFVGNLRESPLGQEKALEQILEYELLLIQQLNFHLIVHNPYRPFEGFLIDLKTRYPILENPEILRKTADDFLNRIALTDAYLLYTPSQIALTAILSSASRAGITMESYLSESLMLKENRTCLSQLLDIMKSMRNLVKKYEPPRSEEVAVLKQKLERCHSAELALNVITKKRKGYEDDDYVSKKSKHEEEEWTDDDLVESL
Chain of Cyclin-dependent kinase 7/ cyclin H (P50613 whole entry): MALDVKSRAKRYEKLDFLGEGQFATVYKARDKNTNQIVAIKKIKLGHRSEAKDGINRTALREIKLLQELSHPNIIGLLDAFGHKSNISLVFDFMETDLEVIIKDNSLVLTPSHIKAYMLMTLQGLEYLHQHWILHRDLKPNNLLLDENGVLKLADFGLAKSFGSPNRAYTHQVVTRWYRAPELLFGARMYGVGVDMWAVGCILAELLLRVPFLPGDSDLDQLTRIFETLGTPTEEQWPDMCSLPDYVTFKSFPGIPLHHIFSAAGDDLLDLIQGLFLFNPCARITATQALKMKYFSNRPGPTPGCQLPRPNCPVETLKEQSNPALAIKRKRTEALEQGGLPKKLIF
Outline: (§2)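 Panel of purified kinases (recombinant from several species plus native enzymes), each assayed radiometrically over a range of inhibitor concentrations; IC50 in μM calculated from the dose-response curves.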

[7] = target: CDK9/cyclin T1 (Homo sapiens, UniProt P50750); experiment: Inhibition of human recombinant CDK9/cyclin T expressed in insect cell using YSPTSPSYSPTSPSYSPTSPSKKKK as substrate and [gamma33P]ATP after 30 mins by scintillation counting
Chain of CDK9/cyclin T1 (O60563 whole entry): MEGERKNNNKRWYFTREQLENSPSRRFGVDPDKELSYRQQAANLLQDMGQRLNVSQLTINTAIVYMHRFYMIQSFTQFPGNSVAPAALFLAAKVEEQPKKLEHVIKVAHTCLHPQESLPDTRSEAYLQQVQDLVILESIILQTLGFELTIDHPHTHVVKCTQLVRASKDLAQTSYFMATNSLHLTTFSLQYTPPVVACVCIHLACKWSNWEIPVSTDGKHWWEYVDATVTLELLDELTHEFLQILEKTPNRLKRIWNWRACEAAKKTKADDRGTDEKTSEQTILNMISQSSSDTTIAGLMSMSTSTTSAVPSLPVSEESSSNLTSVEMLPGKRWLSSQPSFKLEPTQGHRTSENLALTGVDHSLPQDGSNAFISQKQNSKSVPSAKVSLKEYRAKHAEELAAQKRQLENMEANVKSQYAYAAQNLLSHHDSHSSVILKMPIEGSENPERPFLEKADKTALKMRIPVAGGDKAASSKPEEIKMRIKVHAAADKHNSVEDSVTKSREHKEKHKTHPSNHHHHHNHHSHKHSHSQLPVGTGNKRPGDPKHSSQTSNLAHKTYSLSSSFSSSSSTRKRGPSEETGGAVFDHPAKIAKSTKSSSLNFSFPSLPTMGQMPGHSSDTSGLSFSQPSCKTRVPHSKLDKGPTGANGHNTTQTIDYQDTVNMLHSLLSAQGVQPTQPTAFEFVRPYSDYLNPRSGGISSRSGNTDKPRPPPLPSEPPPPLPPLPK
Chain of CDK9/cyclin T1 (P50750 whole entry): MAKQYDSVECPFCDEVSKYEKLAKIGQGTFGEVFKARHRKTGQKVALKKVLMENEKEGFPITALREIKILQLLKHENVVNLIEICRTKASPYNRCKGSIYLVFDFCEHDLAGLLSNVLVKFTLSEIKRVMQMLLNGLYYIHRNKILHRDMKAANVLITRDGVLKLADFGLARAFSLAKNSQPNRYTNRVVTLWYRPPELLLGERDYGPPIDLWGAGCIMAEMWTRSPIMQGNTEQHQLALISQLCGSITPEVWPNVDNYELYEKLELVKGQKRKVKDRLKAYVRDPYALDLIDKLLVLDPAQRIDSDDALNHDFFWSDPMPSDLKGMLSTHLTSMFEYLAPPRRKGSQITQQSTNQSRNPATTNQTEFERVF
Outline: as §2

[8] = target: Cyclin-dependent kinase 2/cyclin A (Homo sapiens, UniProt P24941); experiment: Inhibition of CDK2/cyclin A using [gamma33P]ATP after 30 mins by scintillation counting; type: protein-complex assay
Outline: as §2

[9] = target: Dual specificity protein kinase CLK3 (Homo sapiens, UniProt P49761); experiment: Binding affinity to CLK3
[10] = target: Mitogen-activated protein kinase 1 (Rattus norvegicus, UniProt P63086); experiment: Inhibition of rat recombinant ERK2 using Ets1 as substrate and [gamma33P]ATP as substrate after 30 mins by scintillation counting
Chain of Mitogen-activated protein kinase 1 (P63086 whole entry): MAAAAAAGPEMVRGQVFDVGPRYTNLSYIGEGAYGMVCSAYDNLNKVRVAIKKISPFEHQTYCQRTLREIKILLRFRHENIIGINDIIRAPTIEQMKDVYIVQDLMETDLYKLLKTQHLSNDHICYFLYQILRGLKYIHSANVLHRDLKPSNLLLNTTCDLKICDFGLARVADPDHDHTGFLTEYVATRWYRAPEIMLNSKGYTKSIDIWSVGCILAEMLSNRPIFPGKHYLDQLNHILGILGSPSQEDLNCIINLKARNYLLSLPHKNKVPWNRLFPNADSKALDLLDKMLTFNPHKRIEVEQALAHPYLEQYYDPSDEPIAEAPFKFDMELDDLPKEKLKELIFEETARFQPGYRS
Outline: as §2

[11] = target: Dual specificity protein kinase CLK4 (Homo sapiens, UniProt Q9HAZ1); experiment: Binding affinity to CLK4
Chain of Dual specificity protein kinase CLK4 (Homo sapiens, UniProt Q9HAZ1) (Q9HAZ1 whole entry, looked up, the tested form may be a part): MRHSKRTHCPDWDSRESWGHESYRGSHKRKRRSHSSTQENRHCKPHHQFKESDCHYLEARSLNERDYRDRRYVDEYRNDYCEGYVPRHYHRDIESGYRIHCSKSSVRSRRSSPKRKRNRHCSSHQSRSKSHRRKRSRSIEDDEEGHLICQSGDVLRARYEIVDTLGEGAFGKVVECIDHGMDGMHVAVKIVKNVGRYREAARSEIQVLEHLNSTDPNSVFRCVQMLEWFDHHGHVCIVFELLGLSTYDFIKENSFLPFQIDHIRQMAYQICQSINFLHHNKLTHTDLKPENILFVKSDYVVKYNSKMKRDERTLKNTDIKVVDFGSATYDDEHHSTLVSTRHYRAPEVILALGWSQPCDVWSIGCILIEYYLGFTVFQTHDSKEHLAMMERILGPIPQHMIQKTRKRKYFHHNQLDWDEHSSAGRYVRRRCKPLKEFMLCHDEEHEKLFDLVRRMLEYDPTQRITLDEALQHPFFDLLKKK

[12] = target: T2, Dual specificity tyrosine-phosphorylation-regulated kinase 1A (Rattus norvegicus, UniProt Q63470); experiment: Inhibition of rat recombinant C-terminal truncated GST-tagged DYRK1A expressed in Escherichia coli using GRSRSRSRSRSR as substrate and [gamma33P]ATP after 30 mins by scintillation counting
[13] = system: Leishmania major; experiment: Inhibition of Leishmania major recombinant CK1 expressed in Escherichia coli using RRKHAAIGpSAYSITA as substrate and [gamma33P]ATP at 10 uM after 30 mins by scintillation counting
[14] = target: Dual specificity protein kinase CLK3 (Mus musculus, UniProt O35492); experiment: Inhibition of mouse recombinant GST-tagged CLK3 expressed in Escherichia coli using GRSRSRSRSRSR as substrate and [gamma33P]ATP after 30 mins by scintillation counting
Chain of Dual specificity protein kinase CLK3 (Mus musculus, UniProt O35492) (O35492 whole entry): as the sequence (O35492 whole entry) above
Outline: as §2

[15] = Inhibition of pig […] isolated from brain using RRKHAAIGpSAYSITA as substrate and [gamma33P]ATP after 30 mins by scintillation couting; set-up: species or system Sus scrofa
Outline: as §2

[16] = target: Dual specificity protein kinase CLK4 (Mus musculus, UniProt O35493); experiment: Inhibition of mouse recombinant GST-tagged CLK4 expressed in Escherichia coli using GRSRSRSRSRSR as substrate and [gamma33P]ATP after 30 mins by scintillation counting
Chain of Dual specificity protein kinase CLK4 (Mus musculus, UniProt O35493) (O35493 whole entry): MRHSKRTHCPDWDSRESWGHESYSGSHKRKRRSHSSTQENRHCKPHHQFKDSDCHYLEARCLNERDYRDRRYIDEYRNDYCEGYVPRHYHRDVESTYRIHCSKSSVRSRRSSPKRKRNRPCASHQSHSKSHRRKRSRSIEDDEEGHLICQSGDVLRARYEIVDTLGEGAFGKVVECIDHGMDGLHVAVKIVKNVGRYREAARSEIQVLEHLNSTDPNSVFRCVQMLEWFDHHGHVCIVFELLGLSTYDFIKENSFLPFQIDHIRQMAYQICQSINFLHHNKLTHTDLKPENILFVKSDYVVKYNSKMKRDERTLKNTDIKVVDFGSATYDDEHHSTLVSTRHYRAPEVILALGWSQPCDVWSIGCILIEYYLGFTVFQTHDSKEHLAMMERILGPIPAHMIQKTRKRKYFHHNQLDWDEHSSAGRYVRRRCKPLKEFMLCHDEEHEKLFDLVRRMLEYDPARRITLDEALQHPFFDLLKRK

[17] = target: Casein kinase II (Homo sapiens) (UniProt P67870+P68400+P19784); experiment: Inhibition of human recombinant CK2 using RRREDEESDDEE as substrate and [gamma33P]ATP at 10 uM after 30 mins by scintillation counting; type: protein-complex assay
[18] = target: Glycogen synthase kinase-3 (Sus scrofa, UniProt B2LUN4+I6LNT8); experiment: Inhibition of pig GSK3alpha/beta isolated from brain using YRRAAVPPSPSLSRHSSPHQ-phosphoS-EDEEE as substrate and [gamma33P]ATP after 30 mins by scintillation counting
Outline: as §2

[19] = target: T2, Dual specificity tyrosine-phosphorylation-regulated kinase 1A; experiment: Inhibition of rat DYRK1A isolated from brain using KKISGRLSPIMTEQ as substrate and [gamma33P]ATP after 30 mins by scintillation counting
[20] = system: Plasmodium falciparum; experiment: Inhibition of Plasmodium falciparum recombinant GSK3 expressed in Escherichia coli using YRRAAVPPSPSLSRHSSPHQ-phosphoS-EDEEE as substrate and [gamma33P]ATP at 10 uM after 30 mins by scintillation counting
[21] = target: Dual specificity protein kinase CLK1 (Homo sapiens) (UniProt P49759); experiment: Binding affinity to CLK1
Chain of Dual specificity protein kinase CLK1 (Homo sapiens) (P49759 whole entry, looked up): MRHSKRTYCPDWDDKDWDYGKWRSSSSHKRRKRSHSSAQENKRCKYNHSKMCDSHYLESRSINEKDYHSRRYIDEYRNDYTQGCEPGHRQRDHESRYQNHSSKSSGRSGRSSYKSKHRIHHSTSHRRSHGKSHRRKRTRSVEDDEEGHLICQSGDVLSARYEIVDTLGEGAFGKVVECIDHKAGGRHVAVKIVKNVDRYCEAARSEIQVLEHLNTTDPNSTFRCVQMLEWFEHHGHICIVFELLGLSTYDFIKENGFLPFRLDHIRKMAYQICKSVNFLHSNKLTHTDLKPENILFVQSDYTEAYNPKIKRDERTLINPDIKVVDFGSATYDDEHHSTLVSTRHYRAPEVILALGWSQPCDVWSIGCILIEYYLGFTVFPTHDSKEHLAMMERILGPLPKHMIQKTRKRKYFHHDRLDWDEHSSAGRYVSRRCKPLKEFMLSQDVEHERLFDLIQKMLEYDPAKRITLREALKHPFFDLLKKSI

[22] = Inhibition of starfish CDK1/cyclin B using histone H1 as substrate and [gamma33P]ATP after 30 mins by scintillation counting; set-up: species or system Asteroidea
Outline: as §2

[23] = target: Serine/threonine-protein kinase pim-1 (Homo sapiens, UniProt P11309); experiment: Inhibition of human recombinant PIM1 expressed in Escherichia coli using histone H1 as substrate and [gamma33P]ATP after 30 mins by scintillation counting
Chain of Serine/threonine-protein kinase pim-1 (P11309 whole entry): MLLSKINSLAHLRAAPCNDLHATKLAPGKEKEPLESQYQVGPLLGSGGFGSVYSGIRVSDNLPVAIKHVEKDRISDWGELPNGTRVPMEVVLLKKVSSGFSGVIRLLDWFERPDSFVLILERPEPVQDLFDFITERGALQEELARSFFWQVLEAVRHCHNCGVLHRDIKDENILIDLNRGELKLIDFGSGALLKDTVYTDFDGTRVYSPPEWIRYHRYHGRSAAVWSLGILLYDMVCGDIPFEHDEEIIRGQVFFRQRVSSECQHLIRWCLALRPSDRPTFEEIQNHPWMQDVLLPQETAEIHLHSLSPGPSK

[24] = target: Dual specificity protein kinase CLK1 (Mus musculus, UniProt P22518); experiment: Inhibition of mouse recombinant GST-tagged CLK1 expressed in Escherichia coli using GRSRSRSRSRSR as substrate and [gamma33P]ATP after 30 mins by scintillation counting
Outline: as §2

[25] = target: Glycogen synthase kinase-3 alpha (Homo sapiens, UniProt P49840); experiment: Inhibition of human recombinant GSK3alpha expressed in insect cells using YRRAAVPPSPSLSRHSSPHQ-phosphoS-EDEEE as substrate and [gamma33P]ATP after 30 mins by scintillation counting
[26] = target: Glycogen synthase kinase-3 beta (Homo sapiens, UniProt P49841); experiment: Inhibition of human recombinant GSK3beta expressed in insect cells using YRRAAVPPSPSLSRHSSPHQ-phosphoS-EDEEE as substrate and [gamma33P]ATP after 30 mins by scintillation counting
[27] = target: Dual specificity tyrosine-phosphorylation-regulated kinase 3 (Homo sapiens, UniProt O43781); experiment: Inhibition of human recombinant GST-tagged DYRK3 expressed in Escherichia coli using GRSRSRSRSRSR as substrate and [gamma33P]ATP after 30 mins by scintillation counting
[28] = target: Dual specificity tyrosine-phosphorylation-regulated kinase 2 (Homo sapiens, UniProt Q92630); experiment: Inhibition of human recombinant GST-tagged DYRK2 expressed in Escherichia coli using GRSRSRSRSRSR as substrate and [gamma33P]ATP after 30 mins by scintillation counting
[29] = target: T1, Dual specificity tyrosine-phosphorylation-regulated kinase 2 (Homo sapiens); experiment: Binding affinity to DYRK2
[30] = target: Dual specificity protein kinase CLK2 (Mus musculus, UniProt O35491); experiment: Inhibition of mouse recombinant GST-tagged CLK2 expressed in Escherichia coli using GRSRSRSRSRSR as substrate and [gamma33P]ATP after 30 mins by scintillation counting
Outline: as §2

[31] = target: T3, Dual specificity tyrosine-phosphorylation-regulated kinase 4 (Homo sapiens, UniProt Q9NR20); experiment: Inhibition of human recombinant GST-tagged DYRK4 expressed in Escherichia coli using GRSRSRSRSRSR as substrate and [gamma33P]ATP after 30 mins by scintillation counting
T3 sequence (Q9NR20 whole entry): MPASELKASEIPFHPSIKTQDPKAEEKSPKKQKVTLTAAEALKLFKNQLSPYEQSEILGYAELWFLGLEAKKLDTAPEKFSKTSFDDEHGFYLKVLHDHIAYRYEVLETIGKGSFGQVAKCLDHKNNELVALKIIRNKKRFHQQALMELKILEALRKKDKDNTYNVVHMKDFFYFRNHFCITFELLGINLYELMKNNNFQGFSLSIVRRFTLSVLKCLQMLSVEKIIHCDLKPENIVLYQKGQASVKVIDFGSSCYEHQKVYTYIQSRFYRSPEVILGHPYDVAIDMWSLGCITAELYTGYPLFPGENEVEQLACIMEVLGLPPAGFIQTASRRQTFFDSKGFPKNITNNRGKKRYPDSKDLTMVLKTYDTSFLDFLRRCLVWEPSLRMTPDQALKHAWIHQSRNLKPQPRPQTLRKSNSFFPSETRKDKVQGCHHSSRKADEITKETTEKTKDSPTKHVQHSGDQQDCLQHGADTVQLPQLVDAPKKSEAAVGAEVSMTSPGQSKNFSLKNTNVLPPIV

[32] = system: HT-22; experiment: Inhibition of GSK3-mediated […] phosphorylation in mouse HT22 cells at 10 uM after 24 hrs by Western blot analysis in presence of MG132; type: cell-based

Q: For `CC12CC3CC(C)(C1)CC(N)(C3)C2`, which inhibition [1] is on record?
A: inactive

Q: What about the inhibition [2] of the same compound?
A: inactive

Q: And the inhibition [3]?
A: inactive

Q: And the inhibition [4]?
A: inactive

Q: For `Nc1ccc(C(=O)Nc2cccc(-c3nc(N4CCOCC4)c4oc5ncccc5c4n3)c2)cn1`, which Activity [5] is on record?
A: inactive

Q: Which results are given for `CN1C(=O)/C(=C/c2ccc3c(c2)OCO3)N=C1N` [LEUCETTAMINE B]?
A: IC50 [6]: > 10 µM; IC50 [7]: > 10 µM; IC50 [8]: > 10 µM; Activity [9]: Active; IC50 [10]: > 10 µM; Activity [11]: Active; IC50 [12]: 0.92 µM; inhibition [13]: inactive; IC50 [14]: 1.8 µM; IC50 [15]: > 10 µM; IC50 [16]: 0.15 µM; inhibition [17]: inactive; IC50 [18]: 2.9 µM; IC50 [19]: 0.9 µM; inhibition [20]: inactive; Activity [21]: Active; IC50 [22]: > 10 µM; IC50 [23]: > 10 µM; IC50 [24]: 0.066 µM; IC50 [25]: 7.7 µM; IC50 [26]: > 10 µM; IC50 [27]: 1.4 µM; IC50 [28]: 2 µM; Activity [29]: Active; IC50 [30]: 2.1 µM; IC50 [31]: > 10 µM

Q: For `O=C(O)c1ccc2c(c1)nc(Nc1cccc(Cl)c1)c1ccncc12`, which Activity [5] is on record?
A: inactive

Q: For `O=C1Nc2cc(Br)ccc2/C1=C1/N=c2ccccc2=C1NO`, which inhibition [32] is on record?
A: Active
